Source: PMC4459094 (FEBS Open Bio, 2015)

Legend:
hMIP = details: continuous activity assay with fluorogenic substrate Abz-GFSPFRQ-EDDnp; cited from earlier work
[1] = molecular target: T1, recombinant human mitochondrial intermediate peptidase (hMIP) (Homo sapiens, UniProt Q99797); experiment: Hydrolysis of FRET peptides by hMIP in solution; format: biochemical; details: analogue without the P8 and P5 versus Abz-FRSGQPLQNKVQLQ-EDDnp
T1 sequence (Q99797 36-713): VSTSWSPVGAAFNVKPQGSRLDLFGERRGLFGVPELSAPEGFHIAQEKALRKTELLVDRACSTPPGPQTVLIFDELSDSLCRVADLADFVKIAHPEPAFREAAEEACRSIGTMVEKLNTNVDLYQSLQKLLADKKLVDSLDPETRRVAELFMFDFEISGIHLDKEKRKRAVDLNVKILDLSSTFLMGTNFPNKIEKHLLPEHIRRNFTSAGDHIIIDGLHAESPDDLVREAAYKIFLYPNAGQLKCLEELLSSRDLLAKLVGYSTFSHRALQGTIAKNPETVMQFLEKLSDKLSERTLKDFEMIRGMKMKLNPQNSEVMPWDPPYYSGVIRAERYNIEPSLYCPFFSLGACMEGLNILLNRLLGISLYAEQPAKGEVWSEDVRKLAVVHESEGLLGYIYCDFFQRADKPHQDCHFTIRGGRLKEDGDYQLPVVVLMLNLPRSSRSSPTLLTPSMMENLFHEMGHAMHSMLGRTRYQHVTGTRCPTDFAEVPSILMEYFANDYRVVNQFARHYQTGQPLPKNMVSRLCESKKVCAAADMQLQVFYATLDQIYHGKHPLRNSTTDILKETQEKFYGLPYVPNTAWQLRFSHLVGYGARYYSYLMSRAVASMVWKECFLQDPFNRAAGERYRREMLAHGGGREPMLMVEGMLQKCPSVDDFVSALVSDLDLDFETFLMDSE
Outline: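 Recombinant human MIP with an N-terminal His6 tag replacing the mitochondrial signal sequence, expressed in E. coli BL21(DE3)pLysS and purified by Ni-affinity then anion-exchange chromatography. Abz/EDDnp FRET peptide hydrolysis was followed fluorometrically (ex 320, em 420 nm). Rates were converted to moles per second using standard peptide fluorescence before and after total hydrolysis, with under 10% substrate consumed. kcat, KM and kcat/KM are given as means ± SD.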

Row | Molecule | inhibition of hMIP (hMIP) | fold lower specificity constant than Abz-FRSGQPLQNKVQLQ-EDDnp [1] [fold]
1 | C[C@H](CS)C(=O)N1CCC[C@H]1C(=O)O [captopril] | small level of inhibition | –
2 | O=C(O)CNC(=O)C(CS)Cc1ccccc1 (stereo not drawn) [thiorphan] | small level of inhibition | –
3 | Abz-QPLQNKVQ-EDDnp [Abz-QPLQ↓NKVQ-EDDnp] | – | 7
